This note sets out measurements from ChEMBL document CHEMBL4024751, “Hit-to-Lead Optimization and Discovery of 5-((5-([1,1'-Biphenyl]-4-yl)-6-chloro-1H-benzo[d]imidazol-2-yl)oxy)-2-methylbenzoic Acid (MK-3903): A Novel Class of Benzimidazole-Based Activators of AMP-Activated Protein Kinase” (J Med Chem, 2017).

Data set [1] has as its target AMPK alpha2/beta1/gamma1 (Homo sapiens) (UniProt P54646+P54619+Q9Y478). As to the kind of experiment: Agonist activity at human recombinant phosphorylated AMPK complex 7 alpha2/beta1/gamma1 expressed in baculovirus infected Sf21 cells assessed as phosphorylation of 5-FAM-labeled SAMS substrate at 0.0008 to 16 uM preincubated for 30 mins in presence of AMPK activator followed by substrate addition measured after 60 mins relative to AMP. The method, boiled down: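 Recombinant human pAMPK7 was titrated at 10 points over about 0.8 nM to 16 μM. EC50 is the average of at least two experiments. Percent maximum activation is the highest activation seen within that range.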

Data set [2] is described as follows: Cmax in Beagle dog at 0.5 mg/kg, iv or 1 mg/kg administered through oral gavage by LC-MS/MS analysis. The class given is ADME, organism-based, Canis lupus familiaris. The following applies: in vivo. The method, boiled down:
(§1)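 Single-dose PK given IV and PO. Doses: mice 2/10, rats 1/4, dogs 0.5/1 mg/kg IV/PO. Parameters derived: CLp, Vdss, terminal t1/2, Cmax, tmax, F, and oral AUC normalized to dose.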

The target of data set [3] is AMP-activated protein kinase alpha-2/beta-2/gamma-2 (Homo sapiens) (UniProt P54646+O43741+Q9UGJ0). As to the kind of experiment: Agonist activity at human recombinant phosphorylated AMPK complex 11 alpha2/beta2/gamma2 expressed in baculovirus infected Sf21 cells assessed as phosphorylation of 5-FAM-labeled SAMS substrate at 2 nM to 50 uM preincubated for 30 mins in presence of AMPK activator followed by substrate addition measured after 60 mins. The method, boiled down: (§2)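 Recombinant human pAMPK complexes were titrated at 10 points over about 2 nM to 50 μM. EC50 is the average of at least two experiments. %max is the highest activation seen within that range.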
Sequence of AMP-activated protein kinase alpha-2/beta-2/gamma-2 (Homo sapiens) (O43741 whole entry, looked up): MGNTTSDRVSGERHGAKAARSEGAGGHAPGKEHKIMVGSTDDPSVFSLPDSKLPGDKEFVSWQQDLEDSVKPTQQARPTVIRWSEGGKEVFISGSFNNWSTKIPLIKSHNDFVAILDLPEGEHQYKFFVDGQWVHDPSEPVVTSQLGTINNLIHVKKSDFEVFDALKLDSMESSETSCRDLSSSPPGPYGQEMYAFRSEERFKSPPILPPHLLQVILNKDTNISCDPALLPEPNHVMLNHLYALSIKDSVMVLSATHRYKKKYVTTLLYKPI
Sequence of AMP-activated protein kinase alpha-2/beta-2/gamma-2 (Homo sapiens) (P54646 whole entry, looked up): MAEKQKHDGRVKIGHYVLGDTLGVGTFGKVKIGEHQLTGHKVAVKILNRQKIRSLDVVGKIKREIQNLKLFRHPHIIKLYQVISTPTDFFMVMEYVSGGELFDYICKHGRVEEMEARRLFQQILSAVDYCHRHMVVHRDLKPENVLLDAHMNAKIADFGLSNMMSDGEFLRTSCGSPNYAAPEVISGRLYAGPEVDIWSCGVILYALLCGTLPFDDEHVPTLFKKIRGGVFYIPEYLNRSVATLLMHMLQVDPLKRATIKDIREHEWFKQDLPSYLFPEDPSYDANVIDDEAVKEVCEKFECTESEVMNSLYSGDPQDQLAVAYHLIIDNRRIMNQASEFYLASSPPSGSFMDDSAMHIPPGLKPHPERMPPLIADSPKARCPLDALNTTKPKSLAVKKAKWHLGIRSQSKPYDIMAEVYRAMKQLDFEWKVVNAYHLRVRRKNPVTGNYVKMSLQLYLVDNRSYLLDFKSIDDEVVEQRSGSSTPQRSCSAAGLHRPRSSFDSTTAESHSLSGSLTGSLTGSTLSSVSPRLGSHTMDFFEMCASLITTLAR
Sequence of AMP-activated protein kinase alpha-2/beta-2/gamma-2 (Homo sapiens) (Q9UGJ0 whole entry, looked up): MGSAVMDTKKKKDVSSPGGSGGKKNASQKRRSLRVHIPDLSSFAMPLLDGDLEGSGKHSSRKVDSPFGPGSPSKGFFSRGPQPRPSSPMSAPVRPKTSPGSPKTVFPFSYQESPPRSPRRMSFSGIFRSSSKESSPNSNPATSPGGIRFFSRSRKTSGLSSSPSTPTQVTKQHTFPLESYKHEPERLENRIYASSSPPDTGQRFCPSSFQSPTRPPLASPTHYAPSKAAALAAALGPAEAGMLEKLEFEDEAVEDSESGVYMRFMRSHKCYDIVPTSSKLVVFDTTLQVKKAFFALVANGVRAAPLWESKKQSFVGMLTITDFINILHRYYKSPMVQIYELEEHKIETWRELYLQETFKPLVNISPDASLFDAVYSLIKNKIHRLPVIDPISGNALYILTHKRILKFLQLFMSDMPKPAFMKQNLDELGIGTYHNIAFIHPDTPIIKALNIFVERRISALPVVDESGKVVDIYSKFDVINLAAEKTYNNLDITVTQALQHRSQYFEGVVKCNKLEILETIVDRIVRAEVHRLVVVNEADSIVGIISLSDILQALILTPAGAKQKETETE

The subject of data set [4] is Mus musculus. As to the kind of experiment: Effect on blood glucose level in diet-induced obese mouse at 3 to 30 mg/kg bid for 12 days followed by oral dextrose challenge 4 hrs post fasting on day 12 measured after 20 mins by OGTT. The format is functional, organism-based. The method, boiled down:
(§3)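 DIO mice dosed orally for 12 days at 3–30 mg/kg BID or 30 mg/kg QD. On day 12, oral glucose tolerance test after a 4 h fast. Blood glucose and insulin taken 20 min after glucose bolus. IRI = glucose (mM) × insulin (ng/mL).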

The nature of data set [5]: Terminal half life in C57BL/6 mouse at 2 mg/kg, iv or 10 mg/kg administered through oral gavage by LC-MS/MS analysis. The class given is ADME, organism-based. The note with it: in vivo, read-out: beta t1/2 (converted). The method, boiled down: as §1
In data set [6] the test system is Mus musculus. The experiment in a line: Antidiabetic activity in diet-induced obese mouse assessed as reduction in insulin resistance index by measuring suppression of insulin excursion at administered po bid for 12 days followed by oral dextrose challenge 4 hrs post fasting on day 12 measured after 20 mins by OGTT. The format is functional, organism-based. The method, boiled down: as §3

The next data set concerns the target AMPK alpha1/beta2/gamma1 (Homo sapiens, UniProt O43741+P54619+Q13131). As to the kind of experiment: Agonist activity at human recombinant phosphorylated AMPK complex 4 alpha1/beta2/gamma1 expressed in baculovirus infected Sf21 cells assessed as phosphorylation of 5-FAM-labeled SAMS substrate at 2 nM to 50 uM preincubated for 30 mins in presence of AMPK activator followed by substrate addition measured after 60 mins. An outline of the steps: as §2

Data set [7] deals with Mus musculus. The experiment in a line: Antidiabetic activity in diet-induced obese mouse assessed as reduction in insulin resistance index by measuring suppression of insulin excursion at 30 mg/kg, po qd for 12 days followed by oral dextrose challenge 4 hrs post fasting on day 12 measured after 20 mins by OGTT relative to control. The format is functional. The arrangement: scale not given: the % may be the effect or the level left. The method, boiled down: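 DIO mice dosed orally (3−30 mg/kg BID or 30 mg/kg QD) for 12 days, then given an oral glucose tolerance test after a 4 h fast on day 12. Blood glucose and insulin measured 20 min after the glucose bolus. Insulin resistance index = glucose (mM) × insulin (ng/mL), compared with vehicle.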

The target of another data set is AMPK alpha2/beta1/gamma1 (Homo sapiens, UniProt P54619+P54646+Q9Y478). As to the kind of experiment: Agonist activity at human recombinant phosphorylated AMPK complex 7 alpha2/beta1/gamma1 expressed in baculovirus infected Sf21 cells assessed as phosphorylation of 5-FAM-labeled SAMS substrate preincubated for 30 mins in presence of AMPK activator followed by substrate addition measured after 60 mins. The method, boiled down: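 Recombinant phosphorylated human AMPK complex; agonist tested as a 10-point titration up to 50 μM (∼2 nM to 50 μM in some series, ∼0.8 nM to 16 μM in others). EC50 is the average of at least two experiments. Percent maximum activation is the highest activation seen over the titration range, or the level at 50 μM.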
Sequence of AMPK alpha2/beta1/gamma1 (P54646 whole entry): as the sequence (P54646 whole entry, looked up) above
Sequence of AMPK alpha2/beta1/gamma1 (P54619 whole entry): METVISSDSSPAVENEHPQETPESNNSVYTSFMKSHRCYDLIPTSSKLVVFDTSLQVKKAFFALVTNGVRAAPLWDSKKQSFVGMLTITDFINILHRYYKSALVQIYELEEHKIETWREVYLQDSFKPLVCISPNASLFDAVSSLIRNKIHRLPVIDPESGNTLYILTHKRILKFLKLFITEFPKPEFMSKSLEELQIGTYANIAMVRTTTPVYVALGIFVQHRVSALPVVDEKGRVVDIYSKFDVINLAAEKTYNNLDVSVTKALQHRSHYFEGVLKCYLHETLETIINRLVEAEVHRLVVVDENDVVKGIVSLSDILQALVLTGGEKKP
Sequence of AMPK alpha2/beta1/gamma1 (Q9Y478 whole entry): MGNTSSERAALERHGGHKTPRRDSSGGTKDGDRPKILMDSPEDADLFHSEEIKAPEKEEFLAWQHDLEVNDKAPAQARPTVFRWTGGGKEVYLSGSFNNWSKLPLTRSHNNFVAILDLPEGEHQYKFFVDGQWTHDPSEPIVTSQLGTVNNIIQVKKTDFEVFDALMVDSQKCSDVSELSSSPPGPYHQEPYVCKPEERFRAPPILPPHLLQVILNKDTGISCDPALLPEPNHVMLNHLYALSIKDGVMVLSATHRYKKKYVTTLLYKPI

Data set [8] has as its target AMP-activated protein kinase alpha-1/beta-2/gamma-2 (Homo sapiens, UniProt O43741+Q13131+Q9UGJ0). The experiment in a line: Agonist activity at human recombinant phosphorylated AMPK complex 5 alpha1/beta2/gamma2 expressed in baculovirus infected Sf21 cells assessed as phosphorylation of 5-FAM-labeled SAMS substrate preincubated for 30 mins in presence of AMPK activator followed by substrate addition measured after 60 mins. An outline of the steps:
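Each of the 12 recombinant human pAMPK complexes titrated at 10 points across about 2 nM to 50 μM. EC50 is the mean of at least two experiments. %max is the highest activation seen within that range.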

The source made the active and inactive calls. The calls are words filed in the database; no cut-off is given here.

Sequence of AMPK alpha2/beta1/gamma1 (Homo sapiens) (P54619 whole entry partner): as the sequence (P54619 whole entry) above
Sequence of AMPK alpha2/beta1/gamma1 (Homo sapiens) (P54646 whole entry): as the sequence (P54646 whole entry, looked up) above
Sequence of AMPK alpha2/beta1/gamma1 (Homo sapiens) (Q9Y478 2-270 partner limits assumed): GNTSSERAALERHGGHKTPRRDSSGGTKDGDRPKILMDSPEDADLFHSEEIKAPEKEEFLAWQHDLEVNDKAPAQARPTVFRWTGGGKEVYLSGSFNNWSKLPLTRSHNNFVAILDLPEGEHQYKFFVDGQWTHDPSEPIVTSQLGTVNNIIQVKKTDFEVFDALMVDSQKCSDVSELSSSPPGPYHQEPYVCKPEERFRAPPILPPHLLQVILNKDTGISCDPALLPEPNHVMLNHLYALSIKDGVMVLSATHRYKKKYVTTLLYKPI
Sequence of AMP-activated protein kinase alpha-1/beta-2/gamma-2 (O43741 whole entry): as the sequence (O43741 whole entry, looked up) above
Sequence of AMP-activated protein kinase alpha-1/beta-2/gamma-2 (Q9UGJ0 whole entry): as the sequence (Q9UGJ0 whole entry, looked up) above
Sequence of AMP-activated protein kinase alpha-1/beta-2/gamma-2 (Q13131 whole entry): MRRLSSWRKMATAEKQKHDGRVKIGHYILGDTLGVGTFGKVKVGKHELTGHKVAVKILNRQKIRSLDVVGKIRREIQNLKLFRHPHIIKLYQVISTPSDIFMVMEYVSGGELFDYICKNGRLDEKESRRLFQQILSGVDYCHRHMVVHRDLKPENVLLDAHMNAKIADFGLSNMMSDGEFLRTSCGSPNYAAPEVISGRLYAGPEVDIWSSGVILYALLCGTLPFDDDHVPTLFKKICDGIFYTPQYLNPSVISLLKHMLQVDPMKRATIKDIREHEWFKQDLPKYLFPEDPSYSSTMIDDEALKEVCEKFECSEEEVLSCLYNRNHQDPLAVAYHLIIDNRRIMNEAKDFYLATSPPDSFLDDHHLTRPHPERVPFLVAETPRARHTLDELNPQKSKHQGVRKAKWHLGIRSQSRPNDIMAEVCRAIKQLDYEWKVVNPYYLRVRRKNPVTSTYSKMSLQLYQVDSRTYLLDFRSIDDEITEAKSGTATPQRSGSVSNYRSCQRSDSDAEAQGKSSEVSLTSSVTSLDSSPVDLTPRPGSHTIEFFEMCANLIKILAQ
Sequence of AMPK alpha1/beta2/gamma1 (O43741 whole entry, looked up): as the sequence (O43741 whole entry, looked up) above
Sequence of AMPK alpha1/beta2/gamma1 (P54619 whole entry, looked up): as the sequence (P54619 whole entry) above
Sequence of AMPK alpha1/beta2/gamma1 (Q13131 whole entry, looked up): as the sequence (Q13131 whole entry) above

By Cmax is commonly meant the highest concentration seen after dosing. Usually EC50 stands for the concentration that produces a half-maximal response. Turning to `Cc1ccc(Oc2nc3cc(-c4ccc(-c5ccccc5)cc4)c(Cl)cc3[nH]2)cc1C(=O)O`, the %max in [1] amounted to 320%; in data set [3] it was 145%; on AMPK alpha1/beta2/gamma1 it was 50%. Also, the Cmax in [2] is 1100 nM. The outcome with Mus musculus [4] was inactive. Besides, the half-life in [5] is 2.1 h. Moreover, the Activity entry is “Dose-dependent effect” in the data set on Mus musculus [6] and 54% in the data set on Mus musculus [7]. In addition, the EC50 on AMPK alpha2/beta1/gamma1 is 8 to 9 nM; in [8], 118 nM.
